The source of these data is the RNAGym collection of RNA variant scans (doi:10.1126/science.aae0568).

Variants at the floor of the assay were thinned out. Bounds are passed on as bounds.

B1: tRNA (parent)
chain: GUUCCGUUGGCGUAAUGGUAACGCGUCUCCCUCCUAAGGAGAAGACUGCGGGUUCGAGUCCCGUACGGAACG

In this series the parent is B1. In words: yeast fitness relative to wild type (ratio to wild type); higher = fitter; tRNA-Arg(CCU), competitive growth, 37 C, YPD. A digest of the protocol:
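Genotype frequency changes were the basis for Darwinian fitness relative to wild type. The frequencies came from 100-nucleotide paired-end sequencing of gene amplicons from the start population and each end population of pooled yeast strains with tRNA-Arg(CCU) gene variants at the native locus. Competition ran in YPD at 37°C for 24 hours in six replicates, genotypes needed ≥ 100 starting reads, and estimates < 0.5 were set to 0.5.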
As for U3C C22A G67A, the yeast fitness came to 0.667. The same measure for U3A U19C: 0.875; for U3C U7A G25A A42U U64A: no more than 0.5. Turning to U3C A42C A69C, the yeast fitness was 0.978. On to U3A C27U C60A, for which the yeast fitness was no more than 0.5.

U2G G17A C24U A36U A37U A70U: the yeast fitness is no more than 0.5. Then U3C G10U U26C A42U, with no more than 0.5; and U3A C33U A40C, with no more than 0.5. On to U3C A40G G58C A70U, for which the yeast fitness was no more than 0.5.

As to U3C C11G A21U G56A, the yeast fitness was no more than 0.5. In the case of U3A C5U A37U, the yeast fitness is no more than 0.5. For U3A G12C C24G, the yeast fitness was no more than 0.5. In the case of U3A A36G G68A A70C, the yeast fitness turned out to be 0.566. On to U3A C62A, for which the yeast fitness came to 0.727. Take U3C G38A A45C: the yeast fitness was no more than 0.5. Turning to U3C G25C G38A A42C G52A C62U, the yeast fitness was no more than 0.5. Regarding U3A C4U C33G C34G U54A, the yeast fitness was no more than 0.5. For U3C G56A U59C, the yeast fitness was determined as 0.768. Consider U3A C5A G6C A15G U16A U26G G38C U54A, for which the yeast fitness is no more than 0.5. Regarding U3A G6A C31U A40C, the yeast fitness is no more than 0.5.

For the variant U3A C11A A20G G39A G51A U53A G63C, the yeast fitness is no more than 0.5. Turning to U3A C4A U8C C29G A37C A69C, the yeast fitness was no more than 0.5. As for U3A C46U, the yeast fitness amounted to 1. Take U3A G25A A37U C61A: the yeast fitness was no more than 0.5. As to U3A U13A C22U C24U, the yeast fitness was no more than 0.5. On to U3A A20U G67U, for which the yeast fitness was 0.598.

Consider U3A A14G, for which the yeast fitness amounted to 0.934.

In the case of U3A C27G C31U C33U A42C G58C, the yeast fitness was no more than 0.5. As to U3C A57C, the yeast fitness is 0.504. Turning to U2G U54C C66U, the yeast fitness was no more than 0.5. The same measure for U2G G12A A15U C24G U53A U64A: no more than 0.5; for U3C A20G A43G: 0.744; for U3C U7G A14C C31A: 0.788. As to U3A C11U A65C, the yeast fitness was determined as 0.61.

Turning to U2G G39A C61G, the yeast fitness was no more than 0.5. On to U3C G9C C11U C30G A43C U59A G67C A69C, for which the yeast fitness is no more than 0.5. Then U3A C5A G23A G68U, with 0.816; and U3C A21C A45C C49U, with 0.532; and U3A G12C A21C A36C C49U A70U, with no more than 0.5. Turning to U3A C4U G10A C33G C34G A57U, the yeast fitness is no more than 0.5. Then U3C G6C A14U A20G G25A G38A U47A C60G A70G, with no more than 0.5.

Take U3A C4G U8A C34U: the yeast fitness is no more than 0.5. Turning to U3C A15C A65C, the yeast fitness was no more than 0.5. Consider U3C C11G A42C C49U, for which the yeast fitness is no more than 0.5. Then U3C C29G G44C C49G A57C, with no more than 0.5. In the case of U3C A37U G51A C62U, the yeast fitness was no more than 0.5. As to U3C A43C, the yeast fitness turned out to be 1.04. The same measure for U3C C61U G67A: 0.567; for U3A C4U C33G C34G A57U: 0.63.

Regarding U3C G58A, the yeast fitness came to 0.922. The same measure for U2G G18A C27A C30U: no more than 0.5; for U3C C27U C33U C61A: no more than 0.5.

Regarding U2G U13A, the yeast fitness was found to be 0.822. In the case of U3C G10C C27U G68C, the yeast fitness is no more than 0.5.

U3A C66G: the yeast fitness amounted to 0.669. U3C G12A G48C: the yeast fitness was determined as 0.558. The same measure for U3A G58A: 1.01; for U3A A37C C62U: 0.529; for U3C C5A C66U: 0.605.

Consider U3A U26A C66U, for which the yeast fitness is no more than 0.5. For U3A C11G G12A C22U G39A, the yeast fitness is no more than 0.5. Regarding U3A A21C C24G C62G, the yeast fitness turned out to be 0.599. Consider U3C A14U A40G C61G, for which the yeast fitness was found to be 0.567. Turning to U3C A15G C60G C62U, the yeast fitness is no more than 0.5. With U3A C30U U54A, the yeast fitness is no more than 0.5. As for U3A A14G C31G A37U A65U, the yeast fitness is no more than 0.5.

For U3A A15U A21C G39C A43G U54C, the yeast fitness was no more than 0.5. On to U3C C31A, for which the yeast fitness is 0.845.

For U3A U13C C49G, the yeast fitness was no more than 0.5.

With U3C G9A A15U C30A A42G, the yeast fitness amounted to 0.506. Turning to U2G G25U C49U A65G, the yeast fitness was found to be 0.64. The same measure for U3C C27G U28A: no more than 0.5. Regarding U3A C24G A69C, the yeast fitness was no more than 0.5. Then U3A G6C C55G, with no more than 0.5; and U3C C22U C55G U64A, with no more than 0.5; and U3C G18A U53A U54G G67U, with no more than 0.5.

For the variant U3C C11G G63U, the yeast fitness is no more than 0.5. Then U3C A36U A69U, with no more than 0.5. As to U2G G25C C27G C34U U35A G38A U59A, the yeast fitness was no more than 0.5. Consider U3C G17C C22A C24G U28C C33A, for which the yeast fitness was no more than 0.5. In the case of U3C G12A C24A A36U C61U G67U, the yeast fitness came out at 0.55. For U3A G6C, the yeast fitness stood at 0.662. U3A C5A U8G G10A C31U U47C: the yeast fitness was determined as 0.632. As to U3C C55U A65G, the yeast fitness was 0.514. Then U3A U32A G39A C49G C55U, with no more than 0.5; and U3A G10C A57G C66U, with no more than 0.5. As for U3A A36C G51C, the yeast fitness is 0.534. In the case of U3A A36U A43G G52C, the yeast fitness was no more than 0.5.

As for U3A A21G A70C, the yeast fitness was 1.05. Turning to U3C C5G A40G, the yeast fitness is no more than 0.5. For U3C C27G C33A, the yeast fitness amounted to 0.655. As for U3A G17C C29U, the yeast fitness is no more than 0.5. Turning to U3A C34U A45G C49U U53A, the yeast fitness was no more than 0.5. U3A A14G G58A: the yeast fitness was determined as 0.883. Consider U3A A21C C24G G68A, for which the yeast fitness was no more than 0.5. For the variant U3C A14C G44C G50C U54C C55A, the yeast fitness is no more than 0.5. For the variant U3A C61U, the yeast fitness amounted to 0.924. U3A G17A C22U A45G: the yeast fitness is no more than 0.5.

Regarding U3C G48C, the yeast fitness stood at 0.817. For U3C G48A, the yeast fitness was 0.952. Regarding U3A G9C C27G C34A, the yeast fitness was no more than 0.5. Turning to U3A C11U, the yeast fitness is 0.808.

On to U3C A21C, for which the yeast fitness was determined as 0.831.

As to U3A A65G G68A A70U, the yeast fitness came out at 0.556. In the case of U3A C22G, the yeast fitness amounted to 0.714.

In the case of U3C C5G G17C C29U, the yeast fitness is no more than 0.5.

Regarding U3A C4U C11A G44A, the yeast fitness is no more than 0.5. Take U3C G23C C30A G38C: the yeast fitness is no more than 0.5. Then U3A C4U U32C U64C, with 0.877.

In the case of U3C A45U U59C, the yeast fitness was 0.699. For the variant U3C C27G A45C, the yeast fitness was no more than 0.5. In the case of U3A U26G, the yeast fitness was 0.781.

For the variant U3C C4U C27U C30A G41C C49A C55G C61A, the yeast fitness was no more than 0.5. In the case of U3C C4U A15G U26A U32A C62U G67C, the yeast fitness came to 0.613. For U3A C4U A43C G50A A70U, the yeast fitness was no more than 0.5. Consider U3C A20U C30U A37G, for which the yeast fitness is 0.633. Take U3C A20G U47C: the yeast fitness worked out at 0.686. Turning to U3C A69U, the yeast fitness stood at 1.03. In the case of U2G G18A C27A C30U A65U, the yeast fitness was no more than 0.5.

As to U3A C31A C55U, the yeast fitness is no more than 0.5. Then U3C G50A, with 0.961; and U3C C24U, with 1.01; and U3A C4G U8A C24G U53C G58A, with no more than 0.5.

Take U3A C24U C31G G44C A69U: the yeast fitness is no more than 0.5. Consider U3A C27A C29G A65G, for which the yeast fitness was no more than 0.5. Then U3C C5G G51C, with no more than 0.5; and U3A C4G G68A, with no more than 0.5.

In the case of U3A G48C U54C C55A, the yeast fitness is no more than 0.5. Consider U3A C11U U13A G17C G18C A36C, for which the yeast fitness was no more than 0.5. For the variant U3A C4U G25C A69C, the yeast fitness is no more than 0.5.

As to U3C G25U U59C A69C, the yeast fitness is 0.531.

As for U3A U7A A43C G56A, the yeast fitness was no more than 0.5. The same measure for U3C C5U U8C U13C C29U C46A A65U C66A: no more than 0.5. Turning to U3A G10C G17C A37C G50C, the yeast fitness was no more than 0.5. For U3A A21G G23C A65C, the yeast fitness is no more than 0.5. Then U2G U35A U54G, with no more than 0.5; and U3A C27G U28G A36U A45U C49G, with 0.662. Turning to U3C C31A C49G A70C, the yeast fitness is no more than 0.5. Take U3C A65G G68C: the yeast fitness was 0.561. Turning to U2G G12A A14G, the yeast fitness turned out to be 0.561.

In the case of U3A U54C, the yeast fitness turned out to be 0.777.

For U3C U13C C24U G52A G68U, the yeast fitness is no more than 0.5. For the variant U3C C5U U7G C22U C27G G58A, the yeast fitness was no more than 0.5. Regarding U3C A14U U28G, the yeast fitness was no more than 0.5. In the case of U2G G25C C29U C33U A40G G52A U59C A65U, the yeast fitness is 0.581. For U3A A36U A57G G63C, the yeast fitness is 0.681. The same measure for U3C C11U U19A A43U U59A G63A: no more than 0.5; for U3A A36U A43G G52C G63A G67U A70C: 0.557; for U3A G12C A15C U19A C34U C49A G67A: no more than 0.5. For the variant U3C G38C A40G, the yeast fitness came to 0.501. Take U3C G17C A40G C61U: the yeast fitness is no more than 0.5. Take U3C U13A: the yeast fitness was 0.983. Consider U3C U13G, for which the yeast fitness turned out to be 1.04.

Regarding U3A C5G U35A A40U C46G U53A, the yeast fitness was found to be 0.583. With U3C G9A C61U, the yeast fitness was 0.827. The same measure for U3C A36C: 0.566.

Regarding U3A C4G G9A C11G, the yeast fitness was no more than 0.5. The same measure for U3C C34G A40C A43U: no more than 0.5; for U3A U7G A14U G25A G41C C46U U59C C61A: no more than 0.5; for U3C G25C C33G C61G: no more than 0.5.

With U3C C11A C24U A42G G63A, the yeast fitness was no more than 0.5. Then U3A C33U G44A, with no more than 0.5; and U3A C24U C31G A37G, with no more than 0.5. As for U3C C4A U16C G17A, the yeast fitness was no more than 0.5. Take U3C G25A A65C: the yeast fitness is 0.732. On to U3C G12A C46U G52C, for which the yeast fitness was no more than 0.5. The same measure for U3C C34A G44C C46U G51A: no more than 0.5.
